Screens from PubChem BioAssay.
ERAP1 HTS inh: ERAP1 (human) enzyme inhibition. Q9NZ08. 340,000 tested, 0.15% active. recombinant ERAP1, Leu-AMC fluorescence, 60 min. inhibition, % at 10.7 µM. AID 652197;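 active = mean replicate inhibition of at least 30%, or all replicates individually reaching that 30% level; inactive = mean below 30% and not every replicate reaching it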;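 also: 0% = neutral control wells and 100% = L-leucinethiol positive control wells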
PGC1a acetyl inh: PGC1a acetylation modulation, inhibitor mode; U2OS PGC1a acetylation, AlphaScreen anti-acetyl-lysine; with virally co-expressed GCN5 acetyltransferase; inhibition, % at 15.6 µM; 350,000 tested, 0.17% active;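 active = every replicate shows inhibition of at least 40%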;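 also: 0% = neutral control wells and 100% = positive control wells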
Env fusion inh: blocks HIV Env-driven cell-cell fusion; HeLa-JRFL Env/CEM21 cell fusion, luciferase; inhibition, % at 12.3 µM; 360,000 tested, 1.1% active; AID 651610;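 active = mean replicate inhibition score of at least 50 and every replicate individually at or above 50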;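 also: 0% = plate neutral controls and 100% = maraviroc near 300 nM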
Cneo AK release: causes C. neoformans cell lysis; adenylate kinase release luminescence, 4 h; normalised: neutral wells 0, clomiphene wells 100; lysis activity, % at 15 µM; 360,000 tested, 0.2% active;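 active = mean lysis activity across replicates of at least 80%, whatever share of replicates individually reach that level; inactive = mean lysis activity below 80%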
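Material: C. neoformans cells; Schedule: 4 h static compound exposure, 37 °C, read 1 h post-reagent; Measured by: adenylate kinase release luminescence; Read-out: signal increase indicating cell lysis; Controls: Clomiphene as positive lysis control.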
Ecoli rRNA inh: inhibits bacterial ribosomal RNA function over humanized ribosomes | E. coli WT GFP vs humanized-ribosome RFP mutants, fluorescence, 24 h; stronger effect = lower value; DMSO median 0, no signal -100 | GFP signal change (wild-type ribosome), % (no concentration beside the values) | AID 720706 | 350,000 tested, 1.6% active;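 active = significant combined selectivity score with lowered wild-type GFP, culture density cut under 30%, mutant RFP and density less affected; inactive = any of these conditions unmet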
FGF22 binding: binders of recombinant human FGF22 by thermal shift; 340,000 tested, 1.5% active; SYPRO orange fluorescence; percent of sucrose octasulfate shift, DMSO zero; activity (Tm shift, normalised), % at 9.99 µM; AID 651658; Q9HCT0;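 active = mean Tm shift, scaled 0 neutral to 100 positive control, at about 1.3% or above, every replicate too, limit read from the data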
Active calls of the source: *; ! = a repeat was not active; [ ] = another dose, or the depositor's remark. An excerpt weighted towards active compounds, which were near 3.5% of everything screened.

Results for C[C@H](CO)N1C[C@H](C)[C@@H](CN(C)Cc2ccc(Cl)c(Cl)c2)Oc2c(NS(=O)(=O)c3cccs3)cccc2C1=O ?
ERAP1 HTS inh: 7; PGC1a acetyl inh: -8; Env fusion inh: 62*!; Cneo AK release: 0; Ecoli rRNA inh: 0; FGF22 binding: 0

What do the screens show for `COc1ccc(C(=O)NNC(=S)NC(=O)c2cccc([N+](=O)[O-])c2)cc1`?
ERAP1 HTS inh: -2; PGC1a acetyl inh: -2; Env fusion inh: 18; Cneo AK release: -5; Ecoli rRNA inh: -26*; FGF22 binding: 0

Results for C[n+]1ccc(/C=C/c2c[nH]c3ccc(F)cc23)cc1 ?
ERAP1 HTS inh: 4; PGC1a acetyl inh: 3; Env fusion inh: 59*; Cneo AK release: 0; Ecoli rRNA inh: 76; FGF22 binding: 0

Results for C=CCn1c(SCC(=O)N2CCc3ccccc3C2)nc2sc(CC)cc2c1=O ?
PGC1a acetyl inh: 1; Env fusion inh: 33; Cneo AK release: -4

Results for CCc1nc(N)nc(N)c1-c1ccc(N(C)Cc2ccccc2)c([N+](=O)[O-])c1 ?
ERAP1 HTS inh: 3; PGC1a acetyl inh: 14; Env fusion inh: 20; Ecoli rRNA inh: -33; FGF22 binding: 0

How did CC(=O)NC12CC3CC(C1)CC(C(=O)Nc1nccs1)(C3)C2 do in these assays?
PGC1a acetyl inh: 3; Cneo AK release: -1

How did CCCCN(C(=O)NC(=O)Nc1cc(C)ccc1C)S(C)(=O)=O do in these assays?
ERAP1 HTS inh: 13; PGC1a acetyl inh: -4; Cneo AK release: 1; Ecoli rRNA inh: 5; FGF22 binding: 0

What do the screens show for `COc1ccc(S(=O)(=O)Nc2ccc3c(c2)C(=O)N([C@H](C)CO)C[C@@H](C)[C@@H](CN(C)C)OCCCC[C@@H](C)O3)cc1`?
ERAP1 HTS inh: -8; PGC1a acetyl inh: -13; Env fusion inh: 8[16.7 µM]; Cneo AK release: 1; Ecoli rRNA inh: -1; FGF22 binding: 0

Results for C[C@H]1CN([C@@H](C)CO)C(=O)Cc2cc(NC(=O)C3CCCCC3)ccc2O[C@H]1CN(C)S(=O)(=O)c1ccc(F)cc1 ?
ERAP1 HTS inh: 2; PGC1a acetyl inh: -8; Cneo AK release: 4; Ecoli rRNA inh: -2; FGF22 binding: 0

How did Cc1cccc(NC(=O)C(Cc2ccccc2)n2cccc2)c1 (stereo unspecified) do in these assays?
ERAP1 HTS inh: 1; PGC1a acetyl inh: -6; Env fusion inh: 22; Ecoli rRNA inh: 6; FGF22 binding: 0

How did COCC(=O)Nc1ccc2c(c1)C(=O)N(C)[C@H]1CC[C@H](CC(=O)NC3CCCC3)O[C@H]1CO2 do in these assays?
PGC1a acetyl inh: 2; Env fusion inh: 57*[16.7 µM]; Cneo AK release: -4; Ecoli rRNA inh: -1; FGF22 binding: 0

How did COc1ccc2c(c1OC)C(=O)N1N=C(c3ccc(F)cc3)CC21 (stereo unspecified) do in these assays?
ERAP1 HTS inh: 3; PGC1a acetyl inh: 12; Env fusion inh: 24; Ecoli rRNA inh: 2; FGF22 binding: 44*

How did CC1(c2nnc(-c3ccc(F)cc3)o2)CC(c2ccc(Cl)cc2)=NO1 (stereo unspecified) do in these assays?
Env fusion inh: 3; Cneo AK release: -1

Results for NC(=NCCc1ccccc1)NS(=O)(=O)c1cccs1 ?
ERAP1 HTS inh: 0; Env fusion inh: 3; FGF22 binding: 43*

How did COC(=O)c1cccc(NC(=S)Nc2ccc(Cl)c(Cl)c2)c1 do in these assays?
ERAP1 HTS inh: -3; PGC1a acetyl inh: 4; Env fusion inh: -46; Cneo AK release: -4; Ecoli rRNA inh: -48*; FGF22 binding: 0

How did C(=N\Nc1nc(Nc2ccccc2)nc(N2CCOCC2)n1)/c1c[nH]c2ccccc12 do in these assays?
Env fusion inh: 70*

What do the screens show for `CSC1=NCCN1C(=O)Cc1ccc(-c2ccccc2)cc1`?
ERAP1 HTS inh: 4; PGC1a acetyl inh: 3; Env fusion inh: -2; Ecoli rRNA inh: -19*; FGF22 binding: 0

Results for Cc1ccsc1C(=O)OCC(=O)N(Cc1ccccc1)C(C)C ?
ERAP1 HTS inh: 1; PGC1a acetyl inh: -2; Env fusion inh: 3; Cneo AK release: 1; Ecoli rRNA inh: -30*; FGF22 binding: 0
